Data reported in ChEMBL document CHEMBL1123041, “Synthesis of new bis(aminoethanethiol) (BAT) derivatives: possible ligands for 99mTc brain imaging agents” (J Med Chem, 1985).

What was measured:
Rattus norvegicus [1] = assay: Biodistribution in Sprague-Dawley rat stomach 15 minutes after intravenous administration, [99mTc]/[125I]IAP ratio); format: ADME, organism-based; details: in vivo, 0.25 h
In short: (§1)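 99mTc complex and [125I]iodoantipyrine were co-injected iv into rats. Rats were killed by cardiectomy at 2 or 15 min, and organs were excised, weighed and gamma-counted in two channels with spillover correction. The ratio is 99mTc percent dose divided by 125I percent dose in the same organ, averaged over three rats. Radiochemical purity of the complexes was >95% by reversed-phase HPLC.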

Rattus norvegicus [2] = assay: Biodistribution in Sprague-Dawley rat spleen 2 minutes after intravenous administration, [99mTc]/[125I]IAP ratio); format: ADME, organism-based; details: in vivo; in short: as §1
Rattus norvegicus [3] = assay: Biodistribution in Sprague-Dawley rat liver 2 minutes after intravenous administration, [99mTc]/[125I]IAP ratio); format: ADME, organism-based; details: in vivo; in short: as §1
Homo sapiens = species on record: Homo sapiens; assay: The human serum protein binding activity was determined; format: functional
In short: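 Equilibrium dialysis: 0.4 mL pooled human serum against 0.4 mL 0.15 M phosphate buffer pH 7.4 containing 99mTc complex (~0.025 μCi), rotated 18 h at 37 °C. Both sides weighed and counted; percent free = buffer/serum radioactivity concentration ratio × 100. Membrane counted afterwards to check membrane binding.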

Rattus norvegicus [4] = assay: Biodistribution in Sprague-Dawley rat heart 2 minutes after intravenous administration, [99mTc]/[125I]IAP ratio); format: ADME, organism-based; details: in vivo; in short: as §1
[5] = Partition coefficient was determined atpH 7.0.; format: ADME; details: octanol/water, pH 7
In short: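 99mTc-labelled BAT complex shaken with 3 g each of 1-octanol and 0.1 M phosphate buffer (pH 7.0), vortexed 3 min at room temperature, centrifuged 5 min. Two 0.5 g samples per layer counted in a well counter; PC = cpm/g octanol over cpm/g buffer. Octanol layer repartitioned until values were consistent; usually repeated three times.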

Rattus norvegicus [6] = assay: Biodistribution in Sprague-Dawley rat lungs(2) 15 minutes after intravenous administration, [99mTc]/[125I]IAP ratio); format: ADME, organism-based, Lung; details: in vivo, 0.25 h; in short: as §1
Rattus norvegicus [7] = assay: Biodistribution in Sprague-Dawley rat small intestine 2 minutes after intravenous administration, [99mTc]/[125I]IAP ratio); format: ADME, organism-based; details: in vivo; in short: as §1
Rattus norvegicus [8] = assay: Biodistribution in Sprague-Dawley rat liver 15 minutes after intravenous administration, [99mTc]/[125I]IAP ratio); format: ADME, organism-based; details: in vivo, 0.25 h; in short: as §1
Rattus norvegicus [9] = assay: Biodistribution in Sprague-Dawley rat muscle 15 minutes after intravenous administration, [99mTc]/[125I]IAP ratio); format: ADME, organism-based, Muscle tissue; details: in vivo, 0.25 h; in short: as §1
Rattus norvegicus [10] = assay: Biodistribution in Sprague-Dawley rat kidneys(2) 15 minutes after intravenous administration, [99mTc]/[125I]IAP ratio); format: ADME, organism-based, Kidney; details: in vivo, 0.25 h; in short: as §1
Rattus norvegicus [11] = assay: Biodistribution in Sprague-Dawley rats heart 15 minutes after intravenous administration, [99mTc]/[125I]IAP ratio); format: ADME, organism-based; details: in vivo, 0.25 h; in short: as §1
Rattus norvegicus [12] = assay: Biodistribution in Sprague-Dawley rat spleen 15 minutes after intravenous administration, [99mTc]/[125I]IAP ratio); format: ADME, organism-based; details: in vivo, 0.25 h; in short: as §1
Rattus norvegicus [13] = assay: Biodistribution in Sprague-Dawley rat muscle 2 minutes after intravenous administration, [99mTc]/[125I]IAP ratio); format: ADME, organism-based, Muscle tissue; details: in vivo; in short: as §1
Rattus norvegicus [14] = assay: Biodistribution in Sprague-Dawley rat blood 15 minutes after intravenous administration, [99mTc]/[125I]IAP ratio); format: ADME, organism-based; details: in vivo, 0.25 h; in short: as §1
Rattus norvegicus [15] = assay: Biodistribution in Sprague-Dawley rat thyroid 2 minutes after intravenous administration, [99mTc]/[125I]IAP ratio); format: ADME, organism-based, Thyroid gland; details: in vivo; in short: as §1
Rattus norvegicus [16] = assay: Biodistribution in Sprague-Dawley rat stomach 2 minutes after intravenous administration, [99mTc]/[125I]IAP ratio); format: ADME, organism-based; details: in vivo; in short: as §1
Rattus norvegicus [17] = assay: Biodistribution in Sprague-Dawley rat brain 15 minutes after intravenous administration, [99mTc]/[125I]IAP ratio); format: ADME, organism-based; details: in vivo, 0.25 h; in short: as §1
Rattus norvegicus [18] = assay: Biodistribution in Sprague-Dawley rat kidneys(2) 2 minutes after intravenous administration, [99mTc]/[125I]IAP ratio); format: ADME, organism-based, Kidney; details: in vivo; in short: as §1
Rattus norvegicus [19] = assay: Biodistribution in Sprague-Dawley rat small intestine 15 minutes after intravenous administration, [99mTc]/[125I]IAP ratio); format: ADME, organism-based; details: in vivo, 0.25 h; in short: as §1
Rattus norvegicus [20] = assay: Biodistribution in Sprague-Dawley rat skin 2 minutes after intravenous administration, [99mTc]/[125I]IAP ratio); format: ADME, organism-based, Zone of skin; details: in vivo; in short: as §1
Rattus norvegicus [21] = assay: Biodistribution in Sprague-Dawley rat brain 2 minutes after intravenous administration, [99mTc]/[125I]IAP ratio); format: ADME, organism-based; details: in vivo; in short: as §1
Rattus norvegicus [22] = assay: Biodistribution in Sprague-Dawley rat lungs(2) 2 minutes after intravenous administration, [99mTc]/[125I]IAP ratio); format: ADME, organism-based, Lung; details: in vivo; in short: as §1
Rattus norvegicus [23] = assay: Biodistribution in Sprague-Dawley rat thyroid 15 minutes after intravenous administration, [99mTc]/[125I]IAP ratio); format: ADME, organism-based, Thyroid gland; details: in vivo, 0.25 h; in short: as §1
Rattus norvegicus [24] = assay: Biodistribution in Sprague-Dawley rat skin 15 minutes after intravenous administration, [99mTc]/[125I]IAP ratio); format: ADME, organism-based, Zone of skin; details: in vivo, 0.25 h; in short: as §1
Rattus norvegicus [25] = assay: Biodistribution in Sprague-Dawley rat blood 2 minutes after intravenous administration, [99mTc]/[125I]IAP ratio); format: ADME, organism-based; details: in vivo; in short: as §1

CC(C)(S)CNCC(CO)NCC(C)(C)S.Cl.Cl (stereo unspecified)
Dose (Rattus norvegicus [1]): 0.85% | Dose (Rattus norvegicus [2]): 0.349% | Dose (Rattus norvegicus [3]): 16.7% | Free (Homo sapiens): 42.5% | Dose (Rattus norvegicus [4]): 0.887% | Partition coefficient [5]: 64.5 | Dose (Rattus norvegicus [6]): 1.31% | Dose (Rattus norvegicus [7]): 4.46% | Dose (Rattus norvegicus [8]): 16.8% | Dose (Rattus norvegicus [9]): 14.9% | Dose (Rattus norvegicus [10]): 2.39% | Dose (Rattus norvegicus [11]): 0.3% | Dose (Rattus norvegicus [12]): 0.309% | Dose (Rattus norvegicus [13]): 13.4% | Dose (Rattus norvegicus [14]): 9.14% | Dose (Rattus norvegicus [15]): 0.088% | Dose (Rattus norvegicus [16]): 1.12% | Dose (Rattus norvegicus [17]): 0.15% | Dose (Rattus norvegicus [18]): 2.21% | Dose (Rattus norvegicus [19]): 19.5% | Dose (Rattus norvegicus [20]): 6.72% | Dose (Rattus norvegicus [21]): 0.24% | Dose (Rattus norvegicus [22]): 2.27% | Dose (Rattus norvegicus [23]): 0.053% | Dose (Rattus norvegicus [24]): 6.53% | Dose (Rattus norvegicus [25]): 18.1%
